Results collected from several papers.
Target: Tyrosine-protein kinase receptor UFO (AXL, Homo sapiens, UniProt P30530)

SMILES	test	setting	measurement	value
O=C(O)c1ccc2c3c1cccc3c(=O)n1c3ccccc3nc21	enzyme activity, inhibitor	0.5 µM	remaining activity	94.3%
CNC(=O)c1cc(Oc2ccc(NC(=O)Nc3ccc(Cl)c(C(F)(F)F)c3)cc2)ccn1	enzyme activity, inhibitor	0.3 µM	inhibition	3%
N#CCCc1ccc2c(c1)-c1[nH]c3ccc([N+](=O)[O-])cc3c1CC(=O)N2	cell-free assay	0.5 µM	remaining signal	95.5%
O=C(Nc1cnn(-c2csc(C(=O)NC3COC3)c2)c1)Nc1c(F)cccc1Cl	enzyme activity, inhibitor	5 µM	remaining activity	73%
Cc1ccc(NC(=O)c2ccc(C)c(C(F)(F)F)c2)cc1C#Cc1nn(C2CCC(O)CC2)c2ncnc(N)c12 (centres unmarked)	cell-free assay	10 µM	remaining signal	56%
O=C(Nc1cccnn1)N1CCC(=Cc2cccc(Oc3ccc(C(F)(F)F)cn3)c2)CC1	cell-free assay, competition with immobilised ligand	1 µM	remaining binding	100%
Cc1cnc(NC2CCOCC2)nc1-n1cnc(C(=O)NC(CN)c2cc(F)cc(Cl)c2)c1 (centres unmarked)	enzyme activity, inhibitor, radiometric	1 µM	remaining activity	103%
C=CC(=O)Nc1cc(Nc2nccc(Nc3cc(Cl)c(F)cc3C(C)(C)O)n2)c(OC)cc1N1CC[C@@H](N(C)C)C1	enzyme activity, inhibitor	1 µM	inhibition	16%
CNC(=O)c1cc2c(Oc3ccc(NC(=O)C4(C(=O)Nc5ccc(F)cc5)CC4)cc3)ccnc2cc1OC	enzyme activity, inhibitor, radiometric	1 µM	inhibition	87%
Cc1nc(Cc2cccc(C(F)(F)F)c2)sc1-c1ccc(C(N)=O)nc1	binding, competition with immobilised ligand	1 µM	remaining binding	100%
CNCc1ccc(-c2cc(-c3nc(-c4ccc(S(=O)(=O)C(C)C)cc4)cnc3N)on2)cc1	enzyme activity, inhibitor	0.4 µM	inhibition	27%
CC(C)(C)c1nc(-c2cccc(NS(=O)(=O)c3c(F)cccc3F)c2F)c(-c2ccnc(N)n2)s1	enzyme activity, inhibitor, radiometric	1 µM	remaining activity	75%
CCN(CC)CCNC(=O)c1c(C)[nH]c(/C=C2\C(=O)Nc3ccc(F)cc32)c1C	enzyme activity, inhibitor	1 µM	remaining activity	7%
CCN(CC)CCNC(=O)c1c(C)[nH]c(/C=C2\C(=O)Nc3ccc(F)cc32)c1C	enzyme activity, inhibitor	10 µM	inhibition	94%
COc1cc(Nc2c(C#N)cnc3cc(OCCCN4CCN(C)CC4)c(OC)cc23)c(Cl)cc1Cl	cell-free assay	0.5 µM	remaining signal	37.6%
CC(=O)N1CCC(c2ccc(C(=O)NC(=N)N)cc2C(F)(F)F)CC1	cell-free assay, competition with immobilised ligand	1 µM	remaining binding	100%

SMILES	test	setting	measurement	value
COc1cc2c(Nc3ccc(Br)cc3F)ncnc2cc1OCC1CCN(C)CC1	cell-free assay	0.5 µM	remaining signal	55%
Cc1cc(C)c(-n2ccn3nc(-c4cccnc4)cc23)cc1NC(=O)c1cc(C#N)cc(S(F)(F)(F)(F)F)c1	cell-free assay, competition with immobilised ligand	0.1 µM	remaining binding	80.5%
O=c1cc(-c2cccc3c2Sc2ccccc2S3)oc(N2CCOCC2)c1	enzyme activity, inhibitor	0.5 µM	remaining activity	106%
Cc1cc(NC(=O)c2cccc3cc(-c4cccc5[nH]nc(N)c45)ccc23)ccc1F	enzyme activity, inhibitor	0.1 µM	activity vs control	113%
CN1CC(Oc2cnc(C#N)cc2-c2ccn3nc(NC(=O)C4CC4)cc3c2)C1	enzyme activity, inhibitor	1 µM	inhibition	-5%
Cc1cc(NC(=O)c2cccc(S(F)(F)(F)(F)F)c2)cc(-n2ccn3nc(-c4cccnc4)cc23)c1	cell-free assay, competition with immobilised ligand	1 µM	remaining binding	100%
COc1cc2ncnc(Nc3ccc(Oc4ccccc4)cc3C)c2cc1OC	enzyme activity, inhibitor	1 µM	inhibition	8%
COc1cc2nccc(Oc3ccc(NC(=S)NC(=O)c4ccccc4C)cc3)c2cc1OC	enzyme activity, inhibitor	0.5 µM	remaining activity	80.4%
COc1cc2nccc(Oc3ccc(NC(=O)c4c5n(n(-c6ccc(F)cc6)c4=O)CCCC5)cc3)c2cc1OC	enzyme activity, inhibitor	0.1 µM	inhibition	93%
CCC(=O)N[C@@H]1CC[C@H](C(=O)N(C)c2ccc(-c3nc4ccccc4o3)cc2)C1	cell-free assay, competition with immobilised ligand	1 µM	remaining binding	100%
Cc1[nH]c(/C=C2\C(=O)Nc3ccc(F)cc32)c(C)c1C(=O)N[C@H]1CCN(C(=O)N(C)C)C1	enzyme activity, inhibitor	1 µM	remaining activity	43%
CN([C@@H]1CCc2c(CC(=O)O)c3ccccc3n2C1)S(=O)(=O)c1ccc(F)cc1	cell-free assay, competition with immobilised ligand	1 µM	remaining binding	100%
Cc1sc(C(=O)NC2COC2)cc1-n1cc(NC(=O)Nc2c(F)cccc2Cl)cn1	enzyme activity, inhibitor	10 µM	remaining activity	86.6%
O=c1c2ccccc2[nH]c(=S)n1CCN1CCC(=C(c2ccc(F)cc2)c2ccc(F)cc2)CC1	enzyme activity, inhibitor	0.5 µM	remaining activity	91.7%
Cc1c(C(=O)O)cc(-c2ccc(C3CCNCC3)cc2)c2ccc(-c3ccc(C(F)(F)F)cc3)cc12	binding, competition with immobilised ligand	1 µM	remaining binding	100%
CC(C)(O)[C@H]1CC[C@H](Nc2ccc3ncc(-c4cccc(C(F)(F)F)c4)n3n2)CC1	enzyme activity, inhibitor	1 µM	remaining activity	78%
